Assay results from ChEMBL document CHEMBL3112446, “Discovery and optimization of a new class of pyruvate kinase inhibitors as potential therapeutics for the treatment of methicillin-resistant Staphylococcus aureus infections” (Bioorg Med Chem, 2014).
pIC50: −log10 of the molar value. Values after ≈ are worked out from the molar mass of the structure shown.

Tests used:
[1] = target: Pyruvate kinase PKLR (Homo sapiens) (UniProt P30613); experiment: Inhibition human pyruvate kinase L at 10 uM
Summary of the method: (§1)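 His-tagged recombinant human PK isoforms were used. Compounds were diluted in 100% DMSO and tested at 10 µM, the highest concentration tested. Values are percent inhibition of enzymatic activity.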

[2] = target: Pyruvate kinase PKLR (Homo sapiens) (UniProt P30613); experiment: Inhibition human pyruvate kinase R at 10 uM; summary of the method: as §1
[3] = target: Pyruvate kinase PKM (Homo sapiens) (UniProt P14618); experiment: Inhibition human pyruvate kinase M2 at 10 uM; summary of the method: as §1
[4] = target: Pyruvate kinase PKM (Homo sapiens) (UniProt P14618); experiment: Inhibition human pyruvate kinase M1 at 10 uM; summary of the method: as §1
Staphylococcus aureus [5] = experiment: Ratio of MIC90 for Staphylococcus aureus ATCC 29213 in presence of efflux inhibitor verapamil to MIC90 for Staphylococcus aureus ATCC 29213 in absence of efflux inhibitor verapamil; format: functional
Summary of the method: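 S. aureus ATCC 29213 broth microdilution in 96-well format, run in parallel in CAMHB with and without verapamil (200 mg/L, sub-inhibitory). Compounds were twofold serially diluted in DMSO and added to ~2.5 × 10^5 CFU/ml. Plates were incubated 18–24 h at 37 °C and read at OD600, with inhibitor-only wells subtracted as background. MIC is the lowest concentration giving complete growth inhibition versus compound-free wells, in duplicate or triplicate. The ratio compares the MIC with verapamil to the MIC without.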

Staphylococcus aureus [6] = experiment: Antibacterial activity against Staphylococcus aureus ATCC 29213 by two fold serial dilution method in presence of efflux inhibitor verapamil; format: functional
Summary of the method: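 S. aureus ATCC29213, 96-well twofold broth microdilution in CAMHB with verapamil 200 mg/L (sub-inhibitory) versus plain CAMHB. Incubated 18–24 h at 37 °C, OD600 read, compound-plus-medium background subtracted. MIC is the lowest concentration giving complete growth inhibition relative to compound-free wells.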

[7] = Inhibition of methicillin-resistant Staphylococcus aureus pyruvate kinase; conditions: for pIC50: read-out: IC50
Summary of the method: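 His-tagged MRSA PK. Compounds diluted in 100% DMSO. IC50 calculated from a triplicate 15-point titration.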

Staphylococcus aureus [8] = experiment: Inhibition of methicillin-resistant Staphylococcus aureus pyruvate kinase at 10 uM
Summary of the method: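 His-tagged MRSA PK. Compounds diluted in 100% DMSO. Percent inhibition reported at the highest concentration tested, 10 µM.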

HEK293 [9] = experiment: Cytotoxicity against HEK293 cells assessed as cell viability at 100 ug/ml; format: cell-based; conditions: human
HEK293 [10] = experiment: Cytotoxicity against HEK293 cells assessed as cell viability at 10 ug/ml; format: cell-based; conditions: human
HEK293 [11] = experiment: Cytotoxicity against HEK293 cells assessed as cell viability at 1 ug/ml; format: cell-based; conditions: human
Staphylococcus aureus [12] = experiment: Antibacterial activity against Staphylococcus aureus ATCC 29213 by two fold serial dilution method; format: functional
Staphylococcus aureus [13] = experiment: Inhibition of methicillin-resistant Staphylococcus aureus pyruvate kinase at 1 uM
Staphylococcus aureus [14] = experiment: Antibacterial activity against methicillin-resistant Staphylococcus aureus MW2 by two fold serial dilution method; format: functional

Chain of Pyruvate kinase PKLR (Homo sapiens) (P30613 whole entry, looked up, canonical isoform): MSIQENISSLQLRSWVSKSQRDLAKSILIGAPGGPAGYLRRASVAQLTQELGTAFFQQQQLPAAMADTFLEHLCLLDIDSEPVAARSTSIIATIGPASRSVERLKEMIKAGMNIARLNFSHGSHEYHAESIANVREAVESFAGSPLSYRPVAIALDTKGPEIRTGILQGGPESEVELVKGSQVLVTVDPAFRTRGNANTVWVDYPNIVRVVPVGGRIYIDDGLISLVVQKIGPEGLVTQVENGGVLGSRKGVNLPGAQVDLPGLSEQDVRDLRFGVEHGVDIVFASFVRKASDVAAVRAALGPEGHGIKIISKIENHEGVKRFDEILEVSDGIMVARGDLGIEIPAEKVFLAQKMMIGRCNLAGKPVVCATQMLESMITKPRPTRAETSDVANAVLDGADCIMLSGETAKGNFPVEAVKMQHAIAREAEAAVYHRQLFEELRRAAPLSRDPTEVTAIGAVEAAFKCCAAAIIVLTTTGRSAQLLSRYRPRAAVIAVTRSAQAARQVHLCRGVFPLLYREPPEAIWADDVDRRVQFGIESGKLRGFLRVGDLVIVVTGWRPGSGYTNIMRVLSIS
Chain of Pyruvate kinase PKM (Homo sapiens) (P14618 2-531 limits assumed): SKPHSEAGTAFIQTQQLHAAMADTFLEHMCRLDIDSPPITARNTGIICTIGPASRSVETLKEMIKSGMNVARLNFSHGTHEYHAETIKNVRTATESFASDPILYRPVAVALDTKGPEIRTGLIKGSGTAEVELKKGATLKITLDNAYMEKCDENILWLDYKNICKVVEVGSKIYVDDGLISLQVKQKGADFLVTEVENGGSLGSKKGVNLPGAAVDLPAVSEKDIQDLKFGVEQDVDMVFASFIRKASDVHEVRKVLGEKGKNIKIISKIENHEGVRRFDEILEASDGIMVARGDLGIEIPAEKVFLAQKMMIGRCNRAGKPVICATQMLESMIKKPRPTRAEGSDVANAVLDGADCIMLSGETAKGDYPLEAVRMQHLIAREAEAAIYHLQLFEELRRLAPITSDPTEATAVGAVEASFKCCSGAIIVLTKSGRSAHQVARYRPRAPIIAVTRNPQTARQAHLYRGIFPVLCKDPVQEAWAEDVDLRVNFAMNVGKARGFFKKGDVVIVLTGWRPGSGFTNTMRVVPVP

| Structure (SMILES) | inhibition [1] | inhibition [2] | inhibition [3] | inhibition [4] | pIC50 [7] | inhibition (Staphylococcus aureus [8]) | MIC>98 (Staphylococcus aureus [12]) | further results |
| --- | --- | --- | --- | --- | --- | --- | --- | --- |
| Brc1cc2cc(-c3cc4cc(Br)c(Br)cc4[nH]3)[nH]c2cc1Br | 8.2% | 20.7% | 2.3% | 11.1% | 8.70 | 97.6% | – | Ratio (Staphylococcus aureus [5]): 4; MIC (Staphylococcus aureus [6]): 16 µg/mL |
| COc1ccc2[nH]c(-c3cc4ccc(Br)cc4[nH]3)cc2c1 | – | – | – | – | 8.60 | – | >64 µg/mL | Cell viability (HEK293 [9]): 72%; Cell viability (HEK293 [10]): 88%; Cell viability (HEK293 [11]): 107% |
| Brc1ccc2cc(-c3cc4ccccc4s3)[nH]c2c1 | – | – | – | – | 7.85 | – | >64 µg/mL | – |
| Brc1ccc2cc(-c3cc4cc(Br)c(Br)cc4[nH]3)[nH]c2c1 | 23.7% | 33.4% | 15.8% | 8.6% | 8.82 | 94.1% | 0.5 µg/mL (≈ 1.07 µM) | Cell viability (HEK293 [9]): 63%; Cell viability (HEK293 [10]): 71%; Cell viability (HEK293 [11]): 102% |
| Cn1c(-c2cc3cc(Br)ccc3[nH]2)cc2ccc(Br)cc21 | – | – | – | – | – | 25% | – | IC50 [7]: Not Active |
| Cn1c(-c2cc3ccc(Br)cc3[nH]2)cc2cc(Br)ccc21 | 2.8% | 2.7% | 9.1% | 13.9% | 9.00 | 99% | >64 µg/mL | – |
| COc1cc(-c2cc3ccccc3[nH]2)ccc1-c1cc2ccc(Br)cc2[nH]1 | 4.3% | 13.5% | 14.6% | 7.3% | 8.68 | 62.2% | >64 µg/mL | – |
| Brc1ccc2[nH]c(-c3cc4ccccc4o3)cc2c1 | – | – | – | – | – | 45% | – | – |
| Brc1ccc2cc(/C=C/c3cc4ccccc4[nH]3)[nH]c2c1 | 12.9% | 23.8% | -0.9% | 16.1% | 8.35 | 93.4% | >64 µg/mL | Cell viability (HEK293 [9]): 115%; Cell viability (HEK293 [10]): 114%; Cell viability (HEK293 [11]): 107% |
| Brc1ccc2cc(-c3cccc(-c4cc5ccccc5[nH]4)c3)[nH]c2c1 | – | – | – | – | – | 36% | – | – |
| Brc1ccc2[nH]c(-c3cc4ccccc4s3)cc2c1 | – | – | – | – | – | – | >64 µg/mL | inhibition (Staphylococcus aureus [13]): 42% |
| Brc1ccc2[nH]c(/C=C/c3cc4ccc(Br)cc4[nH]3)cc2c1 | – | – | – | – | 8.39 | – | >64 µg/mL | – |
| Brc1ccc2[nH]c(-c3cc4cc(Br)c(Br)cc4[nH]3)cc2c1 | – | – | – | – | 8.80 | – | 1 µg/mL (≈ 2.13 µM) | – |
| Brc1ccc2[nH]c(CCc3cc4ccc(Br)cc4[nH]3)cc2c1 | – | – | – | – | 8.20 | – | >64 µg/mL | – |
| Brc1ccc2[nH]c(-c3cc4ccccc4[nH]3)cc2c1 | – | – | – | – | – | 36% | – | – |
| Brc1ccc2cc(-c3ccc(-c4cc5ccccc5[nH]4)cc3)[nH]c2c1 | – | – | – | – | 8.25 | – | >64 µg/mL | – |
| Cn1c(C#Cc2cc3ccc(Br)cc3n2C)cc2ccc(Br)cc21 | – | – | – | – | – | 27% | – | – |
| Brc1ccc2cc(-c3cc4ccccc4o3)[nH]c2c1 | -6% | -5.5% | 0.4% | 5.3% | 6.97 | 95.9% | >64 µg/mL | – |
| Brc1ccc2cc(/C=C/c3cc4ccc(Br)cc4[nH]3)[nH]c2c1 | – | – | – | – | 8.41 | – | >64 µg/mL | – |
| OCCn1c(-c2cc3ccc(Br)cc3[nH]2)cc2cc(Br)ccc21 | 6.8% | 25.2% | 12.1% | 14.6% | 8.89 | 101% | 2 µg/mL (≈ 4.61 µM) | – |
| Cn1c(C#Cc2cc3ccc(Br)cc3[nH]2)cc2ccc(Br)cc21 | – | – | – | – | 7.86 | – | >64 µg/mL | – |
| Brc1ccc2[nH]c(-c3nc4ccccc4s3)cc2c1 | – | – | – | – | 6.45 | – | >64 µg/mL | – |

| Structure (SMILES) | inhibition [1] | inhibition [2] | inhibition [3] | inhibition [4] | pIC50 [7] | inhibition (Staphylococcus aureus [8]) | MIC>98 (Staphylococcus aureus [12]) | further results |
| --- | --- | --- | --- | --- | --- | --- | --- | --- |
| COCn1c(-c2cc3ccc(Br)cc3[nH]2)cc2cc(Br)ccc21 | – | – | – | – | 8.72 | – | >64 µg/mL | Cell viability (HEK293 [9]): 73%; Cell viability (HEK293 [10]): 102%; Cell viability (HEK293 [11]): 123% |
| Brc1ccc2cc(-c3cc4ccccc4[nH]3)[nH]c2c1 | – | – | – | – | 7.67 | – | 2 µg/mL (≈ 6.43 µM) | – |
| Brc1ccc2cc(C#Cc3cc4ccc(Br)cc4[nH]3)[nH]c2c1 | – | – | – | – | 8.62 | – | >64 µg/mL | – |
| Brc1ccc2c(c1)cc(-c1cc3ccc(Br)cc3[nH]1)n2CCN1CCOCC1 | 32.1% | 50.7% | 3.5% | 13.1% | 8.92 | 101% | >64 µg/mL | – |
| Brc1ccc2[nH]c(C#Cc3cc4ccc(Br)cc4[nH]3)cc2c1 | 14% | 27.8% | 8.7% | 19.5% | 8.33 | 86.3% | 16 µg/mL (≈ 38.6 µM) | – |
| Brc1ccc2cc(C#Cc3cc4ccccc4[nH]3)[nH]c2c1 | – | – | – | – | 8.15 | – | >64 µg/mL | – |
| O=C(O)Cn1c(-c2cc3ccc(Br)cc3[nH]2)cc2cc(Br)ccc21 | – | – | – | – | 7.95 | – | >64 µg/mL | – |
| Fc1ccc2[nH]c(-c3cc4ccc(Br)cc4[nH]3)cc2c1 | – | – | – | – | 8.55 | – | – | MIC (Staphylococcus aureus [14]): 0.5 µg/mL (≈ 1.52 µM) |
| Brc1ccc2cc(-c3cc4ccc(Br)cc4[nH]3)[nH]c2c1 | 7.9% | 18.3% | 0.1% | 10.3% | 8.15 | 84.9% | – | Cell viability (HEK293 [9]): 118%; Cell viability (HEK293 [10]): 106%; Cell viability (HEK293 [11]): 103%; Ratio (Staphylococcus aureus [5]): 32; MIC (Staphylococcus aureus [6]): 0.5 µg/mL |
| O=[N+]([O-])c1cc(-c2cc3ccccc3[nH]2)ccc1-c1cc2ccc(Br)cc2[nH]1 | -8.9% | 0% | 6.8% | 9.5% | 8.74 | 86.2% | 2 µg/mL (≈ 4.63 µM) | – |
| Brc1ccc2[nH]c(-c3cc4cc(Br)ccc4[nH]3)cc2c1 | 9.8% | 24.4% | 0.5% | 12.3% | 8.52 | 71% | – | – |
| Brc1cc2cc(-c3cc4ccccc4[nH]3)[nH]c2cc1Br | – | – | – | – | – | 39% | – | – |
| Brc1ccc2cc(-c3cc4cc(-c5ccccc5)ccc4[nH]3)[nH]c2c1 | – | – | – | – | 8.66 | – | >64 µg/mL | – |
| Brc1ccc2cc(-c3nc4ccccc4s3)[nH]c2c1 | 7.8% | 21.6% | 3% | 12.4% | 6.82 | 89.8% | >64 µg/mL | – |
| Brc1ccc2cc(-c3ccc(-c4cc5ccc(Br)cc5[nH]4)s3)[nH]c2c1 | – | – | – | – | – | – | >64 µg/mL | inhibition (Staphylococcus aureus [13]): 28% |
| Brc1ccc2[nH]c(-c3cc4ccc(Br)cc4[nH]3)cc2c1 | 6.1% | 13.6% | 8.7% | 6.9% | 8.66 | 97.8% | – | MIC (Staphylococcus aureus [14]): 0.5 µg/mL (≈ 1.28 µM) |
| O=C(Cn1c(-c2cc3ccc(Br)cc3[nH]2)cc2cc(Br)ccc21)N1CCOCC1 | – | – | – | – | 8.22 | – | >64 µg/mL | – |
| Brc1ccc2cc(-c3ccc(-c4cc5ccc(Br)cc5[nH]4)cc3)[nH]c2c1 | – | – | – | – | – | – | >64 µg/mL | inhibition (Staphylococcus aureus [13]): 54% |
| Brc1ccc2cc(CCc3cc4ccc(Br)cc4[nH]3)[nH]c2c1 | 9.7% | 24.1% | 1.3% | 9.9% | 8.19 | 93.4% | >64 µg/mL | Cell viability (HEK293 [9]): 85%; Cell viability (HEK293 [10]): 92%; Cell viability (HEK293 [11]): 104% |
| CN1CCN(CCn2c(-c3cc4ccc(Br)cc4[nH]3)cc3cc(Br)ccc32)CC1 | 16.8% | 26.1% | 1.7% | 3.2% | 8.70 | 100% | 4 µg/mL (≈ 7.75 µM) | – |
| Brc1ccc2[nH]c(-c3nc4ccc(Br)cc4s3)cc2c1 | – | – | – | – | 8.39 | – | >64 µg/mL | – |
